Experimental findings from ChEMBL document CHEMBL4138318, “Discovery of 5-Cyano-6-phenylpyrimidin Derivatives Containing an Acylurea Moiety as Orally Bioavailable Reversal Agents against P-Glycoprotein-Mediated Mutidrug Resistance” (J Med Chem, 2018) are described below.

Data set [1] in a line: Cytotoxicity against human SW620 cells assessed as survival at 2 uM after 72 hrs by MTT assay relative to control. Type of data set: cell-based, SW-620. The following applies: read-out: Survival.
Data set [2] in a line: Cytotoxicity against human SW620/AD300 cells assessed as survival at 2 uM after 72 hrs by MTT assay relative to control. Format: cell-based. The following applies: read-out: Survival. For orientation: Tetrazolium dyes change colour on reduction, which living cells bring about.
Data set [3] deals with ATP-dependent translocase ABCB1 (Homo sapiens, UniProt P08183). Put plainly: Inhibition of ABCB1 in human SW620/AD300 cells assessed as potentiation of paclitaxel-induced cytotoxicity by measuring fold reduction in paclitaxel IC50 at 2 uM after 72 hrs by MTT assay relative to paclitaxel alone. Format: cell-based. The essentials: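 SW620/AD300 cells (~5×10^3/well) treated with graded paclitaxel with or without modulator (2 µM, or 0.5-2 µM in dose series; 0.1% DMSO solvent control) for 72 h; MTT (5 mg/mL stock) added 4 h, absorbance 490 nm. IC50 as mean ± SD of three independent runs; reversal fold = paclitaxel IC50 without/with modulator.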
Sequence of ATP-dependent translocase ABCB1 (P08183 whole entry): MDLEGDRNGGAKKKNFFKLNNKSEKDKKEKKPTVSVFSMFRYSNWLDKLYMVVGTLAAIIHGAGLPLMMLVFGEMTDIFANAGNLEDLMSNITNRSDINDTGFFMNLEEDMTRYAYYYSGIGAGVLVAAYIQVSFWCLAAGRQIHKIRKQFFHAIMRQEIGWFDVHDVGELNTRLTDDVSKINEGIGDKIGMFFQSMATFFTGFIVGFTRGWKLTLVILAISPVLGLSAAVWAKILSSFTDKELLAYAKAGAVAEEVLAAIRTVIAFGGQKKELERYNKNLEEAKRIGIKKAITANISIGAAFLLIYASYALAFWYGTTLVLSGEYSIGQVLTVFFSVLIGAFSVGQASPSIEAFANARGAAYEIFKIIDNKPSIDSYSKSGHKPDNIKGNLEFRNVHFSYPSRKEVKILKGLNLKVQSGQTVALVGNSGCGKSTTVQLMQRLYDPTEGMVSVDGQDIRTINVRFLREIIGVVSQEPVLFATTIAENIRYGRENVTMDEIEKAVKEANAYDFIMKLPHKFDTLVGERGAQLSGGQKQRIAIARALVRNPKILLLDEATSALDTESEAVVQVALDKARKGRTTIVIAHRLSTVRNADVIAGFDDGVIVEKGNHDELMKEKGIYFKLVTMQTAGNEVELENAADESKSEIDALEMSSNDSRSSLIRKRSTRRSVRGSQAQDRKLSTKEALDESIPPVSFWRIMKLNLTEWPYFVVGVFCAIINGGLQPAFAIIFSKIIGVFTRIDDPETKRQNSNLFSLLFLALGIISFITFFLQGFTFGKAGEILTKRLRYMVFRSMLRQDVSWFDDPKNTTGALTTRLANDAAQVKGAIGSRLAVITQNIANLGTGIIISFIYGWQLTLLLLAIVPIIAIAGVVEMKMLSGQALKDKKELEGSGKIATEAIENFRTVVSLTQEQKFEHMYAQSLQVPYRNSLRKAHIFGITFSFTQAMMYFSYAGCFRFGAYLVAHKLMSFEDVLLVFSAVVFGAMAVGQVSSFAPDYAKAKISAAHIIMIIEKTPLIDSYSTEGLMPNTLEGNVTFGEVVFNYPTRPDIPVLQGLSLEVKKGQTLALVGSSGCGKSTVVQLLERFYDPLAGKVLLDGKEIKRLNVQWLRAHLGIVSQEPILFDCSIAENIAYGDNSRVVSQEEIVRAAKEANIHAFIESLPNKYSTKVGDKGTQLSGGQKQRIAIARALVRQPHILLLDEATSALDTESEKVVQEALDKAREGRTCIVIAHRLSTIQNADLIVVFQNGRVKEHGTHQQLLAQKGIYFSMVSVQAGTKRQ

Consider `COc1cc(-c2nc(SCC(=O)Nc3ccccn3)nc(Nc3cccc(Cl)c3)c2C#N)cc(OC)c1OC`, for which the viability at 72 h, 2 µM in data set [1] and in data set [2] was greater than 90% each time. Besides, in data set [3], the “fold change (FC)” value was 5.51.
For the molecule `COc1ccc(Nc2nc(SCc3cn(CC(=O)NC(=O)Nc4ccccn4)nn3)nc(-c3ccc(C(C)C)cc3)c2C#N)cc1`, the viability at 72 h, 2 µM in data set [1] and in data set [2] was greater than 90% throughout. In addition, the “fold change (FC)” value in data set [3] came to 6.3.
Take `CC(C)c1ccc(-c2nc(SCC(=O)NC(=O)Nc3ccccn3)nc(Nc3cccc(C(F)(F)F)c3)c2C#N)cc1`: the viability at 72 h, 2 µM in data set [1] and in data set [2] was greater than 90% throughout. Also, the “fold change (FC)” value in data set [3] came out at 37.04.
On to `CC(C)c1ccc(Nc2nc(SCc3cn(CC(=O)NC(=O)Nc4ccccn4)nn3)nc(-c3ccc(C(C)C)cc3)c2C#N)cc1`, for which the viability at 72 h, 2 µM in data set [1] and in data set [2] was greater than 90% in each case. Besides, in data set [3], the “fold change (FC)” value is listed as 9.49.
For `CC(C)c1ccc(-c2nc(SCc3cn(CC(=O)NC(=O)Nc4ccccn4)nn3)nc(Nc3ccc(F)cc3)c2C#N)cc1`, the viability at 72 h, 2 µM in data set [1] and in data set [2] was greater than 90% each time. Besides, in data set [3], the “fold change (FC)” value is 2.11.
Take `COc1cc(-c2nc(SCC(=O)NC(=O)Nc3ccccc3)nc(Nc3cccc([N+](=O)[O-])c3)c2C#N)cc(OC)c1OC`: the viability at 72 h, 2 µM in data set [1] and in data set [2] was greater than 90% each time. In data set [3], the “fold change (FC)” value came out at 21.04.
As for `COc1cc(-c2nc(SCc3cn(CC(=O)NC(=O)Nc4ccccn4)nn3)nc(Nc3ccc(C)cc3)c2C#N)cc(OC)c1OC`, the viability at 72 h, 2 µM in data set [1] and in data set [2] was greater than 90% in each case. The “fold change (FC)” value in data set [3] is reported as 6.23.
For `CC(C)c1ccc(-c2nc(SCc3cn(CC(=O)NC(=O)Nc4ccccn4)nn3)nc(Nc3ccccc3)c2C#N)cc1`, the viability at 72 h, 2 µM in data set [1] and in data set [2] was greater than 90% in each case. For the same molecule, the “fold change (FC)” value in data set [3] is 1.65.
Turning to `N#Cc1c(Nc2ccccc2Cl)nc(SCC(=O)NC(=O)Nc2ccccn2)nc1-c1ccc(F)c(F)c1`, the viability at 72 h, 2 µM in data set [1] and in data set [2] was greater than 90% each time. For the same molecule, the “fold change (FC)” value in data set [3] came to 14.24.
`COc1cc(-c2nc(SCC(=O)NC(=O)Nc3ccccc3)nc(Nc3ccc(C(C)C)cc3)c2C#N)cc(OC)c1OC`: the viability at 72 h, 2 µM in data set [1] and in data set [2] was greater than 90% each time. For the same molecule, the “fold change (FC)” value in data set [3] is recorded as 25.07.
For `N#Cc1c(Nc2cccc(Cl)c2)nc(SCC(=O)NC(=O)Nc2ccccn2)nc1-c1ccc(F)c(F)c1`, the viability at 72 h, 2 µM in data set [1] and in data set [2] was greater than 90% in each case. Further, the “fold change (FC)” value in data set [3] amounted to 4.37.
As for `CC(C)c1ccc(-c2nc(SCc3cn(CC(=O)NC(=O)Nc4ccccn4)nn3)nc(Nc3cccc([N+](=O)[O-])c3)c2C#N)cc1`, the viability at 72 h, 2 µM in data set [1] and in data set [2] was greater than 90% each time. Besides, the “fold change (FC)” value in data set [3] was 2.99.
In the case of `Cc1ccc(-c2nc(SCc3cn(CC(=O)NC(=O)Nc4ccccn4)nn3)nc(Nc3cccc(C(F)(F)F)c3)c2C#N)cc1`, the viability at 72 h, 2 µM in data set [1] and in data set [2] was greater than 90% each time. Further, in data set [3], the “fold change (FC)” value worked out at 1.88.
As to `COc1ccccc1Nc1nc(SCC(=O)NC(=O)Nc2ccccn2)nc(-c2ccc(F)c(F)c2)c1C#N`, the viability at 72 h, 2 µM in data set [1] and in data set [2] was greater than 90% each time. The “fold change (FC)” value in data set [3] was 13.42.
In the case of `COc1cc(-c2nc(SCC(=O)NC(=O)Nc3ccccn3)nc(Nc3cccc(C(F)(F)F)c3)c2C#N)cc(OC)c1OC`, the viability at 72 h, 2 µM in data set [1] and in data set [2] was greater than 90% in each case. Moreover, the “fold change (FC)” value in data set [3] was determined as 58.14.
For the molecule `Cc1ccc(-c2nc(SCc3cn(CC(=O)NC(=O)Nc4ccccn4)nn3)nc(Nc3cccc(Cl)c3)c2C#N)cc1`, the viability at 72 h, 2 µM in data set [1] and in data set [2] was greater than 90% in each case. Also, the “fold change (FC)” value in data set [3] came to 13.42.
